Tests used:
[1] = Antiproliferative activity against human TCCSUP cells after 48 hrs by MTS assay; type: functional; details: TCC-SUP
How it was run: (§1)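 Cells were grown in DMEM with 1% penicillin/streptomycin and FBS (10% for MDA-MB-231, 15% for TCC-SUP). At 1×10^4 cells/mL, cells were exposed for 48 h to five compound concentrations freshly diluted from DMSO stocks (final DMSO <1%). MTS reagent was then added for 2 h at 37 °C, 5% CO2, and absorbance read at 490 nm. Viability was taken as % of control and GI50 read from dose-response curves; 3 independent cultures, 4 wells per concentration.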

MDA-MB-231 = assay: Antiproliferative activity against human MDA-MB-231 cells after 48 hrs by MTS assay; type: functional; details: MDA-MB-231, 48 h; how it was run: as §1

Row | Compound | GI50 [1] [µM] | GI50 (MDA-MB-231) [µM]
1 | Cc1cc(=O)oc2c1ccc1c3ccccc3sc12 | 0.253 | 0.049
2 | Cc1c(Cl)c(=O)oc2c1ccc1c3ccccc3sc12 | 0.311 | 0.46
3 | Cc1c(Cl)c(=O)oc2cc3c(cc12)oc1ccccc13 | 0.243 | 0.082
4 | Cc1c(Cl)c(=O)oc2cc3[nH]c4ccccc4c3cc12 | 0.149 | 0.421
5 | CCOC(=O)/C=C/n1c2ccccc2c2cc(O)ccc21 | 0.025 | 0.198

Source: ChEMBL document CHEMBL3352478, “Novel benzopsoralen analogues: synthesis, biological activity and molecular docking studies” (2014)
